Measured values published in ChEMBL document CHEMBL4118065, “Design, synthesis and antimycobacterial activity of novel imidazo[1,2-a]pyridine-3-carboxamide derivatives” (Eur J Med Chem, 2017).
Converted amounts (≈) assume the structure as drawn.

system: Mycobacterium tuberculosis; test: Antimycobacterial activity against Mycobacterium tuberculosis H37Rv ATCC 27294 after 7 days by microplate Alamar blue assay; type: functional; conditions: H37Rv ATCC 27294, 168 h
Summary of the method: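 MABA against replicating M. tuberculosis. Cells grown to late log phase (70–100 Klett units) in 7H9 broth with 0.2% glycerol, 0.05% Tween 80 and 10% ADC. They were washed in PBS, filtered (8 µm) and frozen. Twofold compound dilutions received 2×10^5 CFU per well at 37 °C. Tween 80 and Alamar blue were added on day 7, then 16–24 h more. Fluorescence read at 530/590 nm. MIC = lowest concentration giving ≥90% fluorescence reduction versus bacterium-only controls.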

Structure (SMILES) | MIC90 [µM]
Cc1ccc2nc(C)c(C(=O)NCCNc3ccc(Br)cc3)n2c1 | 0.64 (≈ 0.248 µg/mL)
Cc1ccc2nc(C)c(C(=O)NCCOc3ccc(Br)cc3)n2c1 | 0.038 (≈ 0.0148 µg/mL)
Cc1ccc2nc(C)c(C(=O)N3CCN(c4ccc(F)cc4)CC3)n2c1 | 90.3 (≈ 31.8 µg/mL)
Cc1ccc2nc(C)c(C(=O)NCCCNc3ccc([N+](=O)[O-])cc3)n2c1 | > 87
Cc1ccc2nc(C)c(C(=O)N3CCN(c4ccccc4F)CC3)n2c1 | > 90
Cc1ccc2nc(C)c(C(=O)NCCCNc3ccccc3)n2c1 | 6.21 (≈ 2 µg/mL)
Cc1ccc2nc(C)c(C(=O)NCCNc3ccccc3F)n2c1 | 0.76 (≈ 0.248 µg/mL)
Cc1ccc2nc(C)c(C(=O)NCCNc3ccc(C)c(C)c3)n2c1 | 0.18 (≈ 0.0606 µg/mL)
Cc1ccc2nc(C)c(C(=O)N3CCC(c4ccc(F)cc4)CC3)n2c1 | 90.3 (≈ 31.7 µg/mL)
Cc1ccc2nc(C)c(C(=O)N3CCN(c4ccccn4)CC3)n2c1 | > 95
Cc1ccc2nc(C)c(C(=O)NCCOCc3ccc(Br)cc3)n2c1 | 0.62 (≈ 0.249 µg/mL)
Cc1ccc2nc(C)c(C(=O)N3CCN(c4ccccc4)CC3)n2c1 | 95.4 (≈ 31.9 µg/mL)
Cc1ccc2nc(C)c(C(=O)NCCCNc3ccc(C(C)(C)C)cc3)n2c1 | 1.32 (≈ 0.5 µg/mL)
Cc1ccc2nc(C)c(C(=O)NCCNc3ccc([N+](=O)[O-])cc3)n2c1 | > 90
Cc1ccc2nc(C)c(C(=O)NCCCOc3ccc(Br)cc3)n2c1 | 0.62 (≈ 0.249 µg/mL)
Cc1ccc(N2CCN(C(=O)c3c(C)nc4ccc(C)cn34)CC2)cc1 | 46 (≈ 16 µg/mL)
Cc1ccc2nc(C)c(C(=O)NCCNc3ccccc3)n2c1 | 0.81 (≈ 0.25 µg/mL)
Cc1ccc2nc(C)c(C(=O)N3CCN(c4ccc(F)cc4F)CC3)n2c1 | > 86
Cc1ccn2c(C(=O)NCCCNc3ccc([N+](=O)[O-])cc3)c(C)nc2c1 | > 87
Cc1ccc2nc(C)c(C(=O)NCCNCc3ccc(Br)cc3)n2c1 | 9.97 (≈ 4 µg/mL)

Structure (SMILES) | MIC90 [µM]
COc1ccc(NCCNC(=O)c2c(C)nc3cc(C)ccn23)cc1 | 47.3 (≈ 16 µg/mL)
Cc1ccc2nc(C)c(C(=O)NCCOCc3ccccc3)n2c1 | 1.93 (≈ 0.624 µg/mL)
Cc1ccn2c(C(=O)NCCCNc3ccccc3)c(C)nc2c1 | 12.4 (≈ 4.01 µg/mL)
COc1ccc(NCCNC(=O)c2c(C)nc3ccc(C)cn23)cc1 | 0.044 (≈ 0.0149 µg/mL)
Cc1ccc2nc(C)c(C(=O)NCCNc3ccc(C(F)(F)F)cc3)n2c1 | 42.5 (≈ 16 µg/mL)
Cc1ccc2nc(C)c(C(=O)N3CCN(c4ccc([N+](=O)[O-])cc4)CC3)n2c1 | 84.4 (≈ 32 µg/mL)
COc1ccc(N2CCN(C(=O)c3c(C)nc4ccc(C)cn34)CC2)cc1 | > 87
Cc1ccc2nc(C)c(C(=O)NCCNc3ccc(F)cc3)n2c1 | 1.53 (≈ 0.499 µg/mL)
Cc1ccc2nc(C)c(C(=O)N3CCN(c4ccc(Cl)cc4)CC3)n2c1 | 43.5 (≈ 16 µg/mL)
Cc1ccc2nc(C)c(C(=O)N3CCN(c4ccc(Br)cc4)CC3)n2c1 | > 77
Cc1ccn2c(C(=O)NCCCNc3ccc(C(C)(C)C)cc3)c(C)nc2c1 | 10.6 (≈ 4 µg/mL)
Cc1ccc2nc(C)c(C(=O)NCCCNc3ccc(F)cc3)n2c1 | 1.47 (≈ 0.5 µg/mL)
Cc1ccc2nc(C)c(C(=O)NCCNCc3ccccc3)n2c1 | 49.6 (≈ 16 µg/mL)
Cc1ccc2nc(C)c(C(=O)NCCNc3cccc(C(F)(F)F)c3)n2c1 | 5.31 (≈ 2 µg/mL)
Cc1ccc2nc(C)c(C(=O)NCCNc3ccc(Cl)c(F)c3)n2c1 | 1.39 (≈ 0.502 µg/mL)
Cc1ccc2nc(C)c(C(=O)NCCNc3ccc(C(C)(C)C)cc3)n2c1 | 0.041 (≈ 0.0149 µg/mL)
Cc1ccc2nc(C)c(C(=O)N3CCN(c4ccncc4)CC3)n2c1 | 95 (≈ 31.9 µg/mL)
Cc1ccc2nc(C)c(C(=O)NCCN3CCN(c4ccccc4)CC3)n2c1 | 0.66 (≈ 0.249 µg/mL)
NNC(=O)c1ccncc1 [ISONIAZID] | 0.36 (≈ 0.0494 µg/mL)
CO[C@H]1/C=C/O[C@@]2(C)Oc3c(C)c(O)c4c(O)c(c(/C=N/N5CCN(C)CC5)c(O)c4c3C2=O)NC(=O)/C(C)=C\C=C\[C@H](C)[C@H](O)[C@@H](C)[C@@H](O)[C@@H](C)[C@H](OC(C)=O)[C@@H]1C [RIFAMPIN] | 0.071 (≈ 0.0584 µg/mL)

system: not listed separately; test: Cytotoxicity against African green monkey Vero cells assessed as decrease in cell viability after 72 hrs by MTT assay; type: cell-based; conditions: chlorocebus sabaeus
Summary of the method: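 Vero cells grown in MEM with Earle's salts plus 10% FBS, 37 °C, 5% CO2; seeded at 1 × 10⁴ cells per well, allowed 24 h recovery, then medium replaced with assay medium with or without compound (1000 to 4 μg/mL). After 72 h exposure, viability read by MTT; CC50 calculated by Bliss analysis.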

Structure (SMILES) | CC50 at 72 h [µM]
COc1ccc(NCCNC(=O)c2c(C)nc3ccc(C)cn23)cc1 | 193
Cc1ccc2nc(C)c(C(=O)NCCNc3ccc(C(C)(C)C)cc3)n2c1 | 57.6

system: not listed separately; test: Selectivity index, ratio of CC50 for African green monkey Vero cells to MIC=>90 for Mycobacterium tuberculosis H37Rv ATCC 27294; type: toxicity; conditions: read-out: Selectivity Index
Summary of the method: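 Vero cells in MEM with Earle's salts and 10% FBS, 37 °C, 5% CO₂. Seeded at 1×10⁴ cells/well and recovered 24 h. Exposed to compound at 1000 to 4 μg/mL for 72 h. Viability by MTT. CC50 by Bliss analysis. SI is CC50 divided by MABA MIC against H37Rv ATCC 27294.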

Structure (SMILES) | selectivity ratio
COc1ccc(NCCNC(=O)c2c(C)nc3ccc(C)cn23)cc1 | 4400
Cc1ccc2nc(C)c(C(=O)NCCNc3ccc(C(C)(C)C)cc3)n2c1 | 1400
